Yeast superoxide: yeast age-related superoxide inhibition as caloric restriction mimetic. S. cerevisiae aged cells, superoxide DHE fluorescence; active compounds read low. superoxide response (% of plate mean), % at 10 µM. 330,000 compounds, 0.18% hits;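 active = superoxide response under a set limit, about three screen SD below normal, cut at about 65% in these data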;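 also: yeast aged for seven days with compound at 30 °C before DHE staining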
T cruzi inh: T. cruzi replication inhibition. 300,000 compounds, 1.4% hits. inhibition, % (concentration not given with the values). T. cruzi beta-gal in NIH3T3, luminescence, 90 h;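 active = mean inhibition across valid replicates above about 55%, limit read from the data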;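 also: signal also drops with host cell toxicity which is not excluded here; higher percent means less beta-gal luminescence so fewer parasites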
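System: Mouse NIH/3T3 fibroblasts infected with β-gal-expressing T. cruzi Tulahuen C4 | Quantity: NIH/3T3 cells, 5,000 per well | Reagent: 5000 reporter trypomastigotes per well | Dosing: Compound pinned at 50 nL/well, DMSO | Schedule: 3 h host attachment, then at least 90 h co-culture | Detection: GalScreen luminescence, 60 min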
V-ATPase pHluor: alters yeast V-ATPase proton transport; S. cerevisiae, pHLuorin cytosolic pH fluorescence; 350,000 compounds, 0.37% hits; response, % at 10 µM; AID 504577; in the data active = response mostly above about 7.3%, no sharp cut-off; inactive = mostly below about 5.4%; also: actives read high
HIF act: HIF pathway transcriptional activation; U2OS HRE-luciferase reporter, luminescence; normalized: DMSO 0%, desferrioxamine 100%; activation, % at 7.5 µM (by protocol); 300,000 compounds, 0.32% hits; AID 1910;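 active = mean activation of at least 10% of the iron chelator positive control signal, with at least half of replicates also reaching 10%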
AI-2 QS modul: modulates the Vibrio harveyi AI-2 quorum sensing system | Vibrio harveyi JMH597 AI-2 luminescence/OD600 ratio, 9 h; active compounds read low; strain lacks LuxN and CqsS sensors; 0 = neutral-control median | activity change, % at 7.5 µM | 300,000 compounds, 0.4% hits; in the data active = activity change below about -75%, passing the limit was not always enough;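 also: luminescence divided by OD600 gain over 9 h not by final OD600 alone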
NRP1-CendR mod: NRP-1/CendR interaction modulation. FAM-RPARPAR peptide binding to NRP-1, fluorescence polarization. AID 602438. inhibition, % at 25 µM. 360,000 compounds, 0.85% hits;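 active = inhibition or corrected inhibition above about 18%, plus a signal ratio from 0.5 to 1.5, limit read from the data, passing the limit was not always enough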
Hits are given with their value; i = inactive; nt = not tested or not shown. Compounds with a hit are over-represented: about 3% of the library has one in this group of screens.

SMILES	Yeast superoxide	T cruzi inh	V-ATPase pHluor	HIF act	AI-2 QS modul	NRP1-CendR mod
CCOc1ccccc1CN1CCN(Cc2cccc3nonc23)CC1CCO (stereo unspecified)	i	i	i	i	i	i
O=C(NCC1CCCCC1)c1ccc(F)c(S(=O)(=O)N2CCOCC2)c1	i	nt	i	nt	nt	21
c1cc(CNc2ccc3c(c2)OCO3)ccn1	i	i	i	i	i	30
CCOc1ccc(CN(CC)C(=O)Cc2c[nH]c3ccccc23)cc1OC	i	i	i	i	nt	i
CCC1=C(OC(=O)N(CC)CC)N2C(=O)OC(=NCCOC)[C@]2(Cc2ccccc2)[C@H]2C1=CC[C@H]1C(=O)N(C)C(=O)[C@H]12	i	i	i	i	i	24.2
Cc1ccc(NC(=O)C(c2ccccc2)N2CCN(CC(=O)NC3CC3)CC2)cc1Cl (stereo unspecified)	i	nt	i	nt	nt	i
c1ccc(Nc2nc(NCC3CCCO3)c3ccccc3n2)cc1 (stereo unspecified)	i	93.4	i	i	i	i
Cc1ccc2c(c1)cc(C(=O)NCc1ccccc1)n2C	i	i	i	23	i	i
Cc1ccc(CCN=c2c([N+](=O)[O-])nn(-c3ccccc3)n2O)cc1	i	70	i	i	i	i
O=[N+]([O-])c1nn(-c2ccccc2)n(O)c1=NC1CCN(Cc2ccccc2)CC1	i	77	i	i	i	i
CCCCCCCNC(=O)C1(CC2CC(c3cccc(Br)c3)=NO2)CCN(C(=O)c2ccccc2)CC1 (stereo unspecified)	i	61	i	i	i	i
CCn1nc(C)c(NC(=O)/C=C/c2ccc(OC)c(COc3ccc(Cl)cc3Br)c2)c1C	i	55	i	i	i	i
c1ccc(Nc2cccc3ccccc23)cc1	i	nt	i	nt	nt	i
CC1CC(C)CN(CCCNC(=O)CN2C(=O)CSc3ccc(S(=O)(=O)N4CCOCC4)cc32)C1 (stereo unspecified)	i	i	i	i	i	18.8
O=C1CCN(CCc2ccccc2)CCN1CCSc1ccc(Br)cc1	nt	i	i	i	i	23
OC1(c2ccccc2)CCN(Cc2ccccc2)CC1	i	i	i	i	i	i
S=c1sc2c(Cl)ncnc2n1-c1ccccc1	nt	59.1	i	i	i	i
COc1ccccc1NS(=O)(=O)c1cc(NC(=O)Nc2ccc(Cl)cc2Cl)ccc1N1CCCCC1	i	59	i	i	i	i
CNC(=O)COc1coc(CN2CCN(c3ccccc3)CC2)cc1=O	i	i	i	i	i	i
COc1ccc(Cc2nnc(SCC(=O)NC3CCCCC3)n2C)cc1	i	i	i	70	i	i
O=C(CN1C(=O)CSC1=O)NCc1ccccc1	i	i	i	i	i	27
Cc1nc2ccccn2c1C(=O)N/N=C/c1ccc([N+](=O)[O-])cc1	i	i	nt	i	i	nt
Cc1c(CCOC(=O)c2ccccc2)sc[n+]1CC(=O)c1ccc(Br)cc1	i	i	i	i	i	i
O=[N+]([O-])c1ccc(-c2ccn[nH]2)o1	i	68	i	i	-129	i
CCOc1ccc(C(=O)NC(C(=O)NCc2ccccc2OC)C(C)C)cc1 (stereo unspecified)	i	i	i	i	i	i
SMILES	Yeast superoxide	T cruzi inh	V-ATPase pHluor	HIF act	AI-2 QS modul	NRP1-CendR mod
Nc1ccc(N(c2ccccc2)c2ccc(N)cc2)cc1	i	58	i	i	i	i
O=C(CCN1C(=O)C2C3C=CC(C3)C2C1=O)N1CC(=O)N(CCc2ccccc2)C(=O)C1 (stereo unspecified)	i	nt	i	nt	nt	i
O=C(O)c1ccccc1C(=O)Nc1ccccc1	i	i	i	i	i	i
Cc1ccccc1NC(=O)C(Cc1ccccc1)n1cccc1 (stereo unspecified)	i	i	i	i	i	i
CCOc1cc(/C=N/NC(N)=S)cc(Br)c1OCc1ccccc1C	i	79	i	i	i	i
CC(=O)N1c2ccc(S(=O)(=O)NCCC(=O)Nc3ccc(C)cn3)cc2CC1C (stereo unspecified)	i	i	i	i	i	i
N=c1c2c(-c3ccccc3)c(-c3ccccc3)oc2ncn1CCCN1CCOCC1	i	i	i	i	i	i
CCc1ccc(N(CC(=O)NCCc2ccccc2)C(=O)CCC(=O)Nc2ccccn2)cc1	i	i	i	i	i	i
CCOCCCNC(=O)CN1C(=O)COc2ccc(S(=O)(=O)N3CCCCCC3)cc21	i	i	i	i	i	i

High-throughput results as filed in PubChem.
